# M1 ag – human M1 muscarinic receptor agonism. CHO-K1 hM1, Fluo-8 calcium fluorescence, agonist mode; 0% DMSO, 100% acetylcholine EC100. activation, % at 3 µM. P11229. 360,000 compounds, 0.33% hits;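 active = activation above the run's mean compound activation plus 3 SD, cut at about 16% in these data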;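 also: peak over basal fluorescence ratio within a 140 s kinetic read after compound addition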
# Target sequence (P11229 whole entry, looked up): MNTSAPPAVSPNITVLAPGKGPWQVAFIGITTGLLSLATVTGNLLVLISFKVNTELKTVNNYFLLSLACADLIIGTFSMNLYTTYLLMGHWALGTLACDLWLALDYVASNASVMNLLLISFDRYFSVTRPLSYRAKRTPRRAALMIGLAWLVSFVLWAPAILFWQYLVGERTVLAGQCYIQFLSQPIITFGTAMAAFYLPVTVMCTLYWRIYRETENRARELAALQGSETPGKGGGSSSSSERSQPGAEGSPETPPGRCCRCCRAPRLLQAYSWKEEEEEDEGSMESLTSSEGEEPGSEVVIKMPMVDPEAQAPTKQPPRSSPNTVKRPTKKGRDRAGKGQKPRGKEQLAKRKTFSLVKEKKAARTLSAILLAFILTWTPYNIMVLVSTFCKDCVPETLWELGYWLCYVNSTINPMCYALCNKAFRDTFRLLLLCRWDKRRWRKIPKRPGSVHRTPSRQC
# CHRM1 PAM – potentiates human M1 receptor response to acetylcholine; activation, % at 3 µM; P11229; AID 588819; 360,000 compounds, 0.088% hits; CHO-K1 hM1, Fluo-8 calcium fluorescence, ACh EC20; 0% = ACh EC20, 100% = maximal ACh; in the data active = activation above about 19%, passing the limit was not always enough
# M5 PAM – potentiates acetylcholine response at human M5 receptor | 360,000 compounds, 0.3% hits | P08912 | activation, % at 3 µM | CHO-K1 hM5, Fluo-8 calcium, ACh EC20 PAM; 0% = ACh EC20, 100% = ACh EC100 | AID 624038;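 active = activation above the run cutoff, the mean activation of all test compounds plus 3 SD, cut at about 18% in these data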
#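 System: CHO-K1 hM5 cells. Reagent: acetylcholine, EC20 level. Compound dosing: single dose, 3 µM nominal final test concentration. Timing: Post-acetylcholine fluorescence recording 140 s. Detection: Fluo-8 calcium fluorescence. Read-out: % activation, ACh-normalized. Benchmarks: ACh EC20 and EC100 wells. Repeats: singlicate, one well per test compound.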
# CHRM5 agonist – agonists of human muscarinic M5 receptor (CHRM5) | P08912 | CHO-K1 hM5 cells, Fluo-8 calcium fluorescence; 0% DMSO wells, 100% maximal acetylcholine response | activation, % at 3 µM | 360,000 compounds, 0.19% hits;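 active = activation above the run's mean over test compounds plus 3 SD, cut at about 23% in these data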;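 also: signal is peak over basal fluorescence ratio across the kinetic read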
# CHRM5 antagonist – CHRM5 antagonism in calcium assay. P08912. CHO-hM5 cells, Fluo-8 calcium fluorescence, ACh EC80. inhibition, % at 3 µM. 360,000 compounds, 0.59% hits. AID 624040;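 active = inhibition above a per-plate cutoff, the mean of that plate's test compounds plus 3 SD, cut at about 27% in these data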;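 also: 0% = acetylcholine EC80 with DMSO and 100% = DMSO without agonist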
# CHRM1 antagonist – human CHRM1 antagonism | P11229 | CHO-K1 hM1, Fluo-8 calcium fluorescence, ACh EC80 antagonist | inhibition, % at 3 µM | 360,000 compounds, 1.3% hits | AID 588852;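 active = percent inhibition above its own plate's cutoff, namely the mean of that plate's compound wells plus 3 SD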;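 also: peak over basal fluorescence ratio during 140 s after agonist addition; 0% = ACh EC80 plus DMSO and 100% = DMSO alone without agonist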
# Active calls of the source: *; . = no result shown. Compounds with a hit are over-represented: about 2% of the library has one in this group of screens.
SMILES,M1 ag,CHRM1 PAM,M5 PAM,CHRM5 agonist,CHRM5 antagonist,CHRM1 antagonist
O=C(CSc1nc2ccccc2o1)Nc1ccc(N2CCOCC2)c(Cl)c1,-2,-8,-14,7,28*,25
CCN(CC)c1ccc(C=C2C(=O)OC3(CCCCC3)OC2=O)cc1,-2,6,-2,-3,10,-3
CCCCCCn1cc(CN2CC(N(C)CCC)CS2(=O)=O)nn1 (centres undefined),.,.,2,0,3,.
CC(C)Oc1cccc(C(=O)C2CCCN(Cc3cnc(N4CCCC4)s3)C2)c1 (centres undefined),-14,-12,-4,-5,-2,2
O=C(CSc1ccc(-c2ccccn2)nn1)NCc1ccccc1,-4,-5,-4,-2,11,37*
COCC(C)NS(=O)(=O)c1ccc(NC(=O)c2ccccn2)cc1 (centres undefined),3,2,-18,-3,30*,-29
COc1cccc(S(=O)(=O)N(C)C[C@@H]2OCc3cnnn3CCCC(=O)N([C@@H](C)CO)C[C@H]2C)c1,-6,6,3,0,4,-14
COc1cccc(CN2CC(C(=O)NCCOc3ccccc3)CCC2=O)c1 (centres undefined),-3,-6,-13,-5,29*,4
Cc1cc(C)n2ncc(C(=O)NCc3ccccc3)c2n1,0,8,31*,0,20,10
CCCNC(=O)C1(C)CCN(Cc2ccc(C(=O)OCC)cc2)C1 (centres undefined),-3,-11,-4,-2,11,14
CCN(CC)C(=O)c1[nH]cnc1C(=O)NCC(=O)OCc1ccccc1,0,-17,-29,3,27*,27
COc1ccccc1CNc1ncnc2sccc12,1,0,-13,5,27*,23
CC(=O)Nc1ccc(NC(=O)C(C)OC(=O)c2oc3ccccc3c2C)cc1 (centres undefined),-7,-17,7,-3,2,20
CC(C)(CNC(=S)NCCc1ccccc1)CNC(=S)NCCc1ccccc1,-2,-10,-17,5,28*,18
O=C(O)c1cccc(-n2c(/C=C/c3ccccc3)nc3ccccc3c2=O)c1,-3,6,-3,-2,5,-8
CCCNC(=O)N(C)C[C@@H]1Oc2ncc(-c3ccncc3)cc2C(=O)N([C@H](C)CO)C[C@@H]1C,-5,4,1,1,-6,-9
Cc1cccc(C)c1-n1nnnc1C(c1ccccc1)N1CCN(C/C=C/c2ccccc2)CC1 (centres undefined),-7,-26,-22,-8,31*,61*
CC[C@H](C)[C@H]1CNC(=S)N1CC1CCN(CC2CCC(C)CC2)CC1 (some centres undefined),-11,-15,-12,-3,4,9
COc1ccccc1N=C1NC(=O)/C(=C/c2ccc(N(C)C)cc2)S1,22*,-2,-15,51*,36*,10
CC(C)(C#CC(O)(c1ccccc1)c1ccccc1)N1CCCCC1,-9,-29,-30,-19,42*,93*
CC(C)(C)C1CCC(CN2C(Nc3ccccc3)=NC[C@@H]2Cc2ccccc2)CC1 (some centres undefined),-2,-28,-20,-1,28*,65*
CN1C=CC(C(C(N)=O)c2ccccc2)c2ccccc21 (centres undefined),3,23,0,0,-3,-7
CCc1nc2ccc(C(=O)NCCOc3ccc(OC)cc3)cn2c1N(C)Cc1ccc(OC)cc1,-6,-20,-9,-3,2,30*
O=C(NNc1ncnc2sccc12)c1ccc(Cl)cc1,3,-1,-10,6,6,-5
NS(=O)(=O)c1ccc(NC(=O)/C=C/c2cn(-c3ccccc3)nc2-c2cccc(Cl)c2)cc1,-5,10,7,-1,4,-12
COc1ccc(C(CNC(=O)c2ccc(NS(=O)(=O)c3ccc(F)c(C)c3)cc2)N2CCCC2)cc1 (centres undefined),-8,-29,-1,-13,-4,73*
COc1ccc(CC(=O)Nc2cccc(-c3nnc(-c4ccc(C)cc4)o3)c2)cc1OC,-3,-1,-5,4,-3,5

# Bioassay records (PubChem BioAssay)
